# Assay results as given in BindingDB's records for doi:10.1021/jm900106f (St. Jude Children'S Research Hospital, 2009).
# Target: T1, Zinc finger protein GLI1 (Homo sapiens, UniProt P08151)
# T1 sequence (P08151 whole entry): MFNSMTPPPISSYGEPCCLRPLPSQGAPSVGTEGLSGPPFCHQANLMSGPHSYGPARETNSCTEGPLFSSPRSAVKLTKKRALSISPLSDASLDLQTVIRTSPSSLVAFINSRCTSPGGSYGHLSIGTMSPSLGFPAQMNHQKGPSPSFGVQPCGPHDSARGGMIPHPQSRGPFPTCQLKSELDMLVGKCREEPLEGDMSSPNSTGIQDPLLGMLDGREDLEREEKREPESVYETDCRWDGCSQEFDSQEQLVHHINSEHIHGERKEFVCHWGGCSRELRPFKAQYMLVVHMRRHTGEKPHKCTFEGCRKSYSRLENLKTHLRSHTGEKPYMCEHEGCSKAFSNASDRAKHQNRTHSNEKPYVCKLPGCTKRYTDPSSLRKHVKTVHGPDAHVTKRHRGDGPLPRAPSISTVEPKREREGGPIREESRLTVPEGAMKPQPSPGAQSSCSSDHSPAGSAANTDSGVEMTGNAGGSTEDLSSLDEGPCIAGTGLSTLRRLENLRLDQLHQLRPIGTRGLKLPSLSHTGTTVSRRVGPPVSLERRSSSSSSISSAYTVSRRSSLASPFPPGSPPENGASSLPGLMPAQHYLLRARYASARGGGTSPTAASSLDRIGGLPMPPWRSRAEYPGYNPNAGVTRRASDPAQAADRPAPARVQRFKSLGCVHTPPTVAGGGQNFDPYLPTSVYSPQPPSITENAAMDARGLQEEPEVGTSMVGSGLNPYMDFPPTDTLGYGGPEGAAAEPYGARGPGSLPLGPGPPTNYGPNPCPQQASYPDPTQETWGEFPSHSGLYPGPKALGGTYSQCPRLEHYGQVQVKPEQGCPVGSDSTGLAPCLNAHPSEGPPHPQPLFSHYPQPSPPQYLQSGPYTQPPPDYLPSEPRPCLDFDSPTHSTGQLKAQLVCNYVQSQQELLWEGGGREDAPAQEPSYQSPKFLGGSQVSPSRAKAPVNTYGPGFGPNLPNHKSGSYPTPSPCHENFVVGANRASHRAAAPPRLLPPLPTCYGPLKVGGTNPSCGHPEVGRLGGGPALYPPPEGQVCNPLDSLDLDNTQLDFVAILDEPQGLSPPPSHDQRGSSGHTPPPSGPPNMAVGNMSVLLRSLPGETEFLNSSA
# Assay: Inhibition of exogenously transfected human Gli1-mediated transcriptional activity in mouse C3H10T1/2 cells after 24 hrs by luciferase reporter gene assay
# Summary of the method: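 They were replated 18 h later, given compound or DMSO 6 h after plating, and exposed for 24 h at 37 °C, 5% CO2. Lysate was read by dual luciferase as firefly/Renilla, triplicate, DMSO = 0%. IC50 came from curve fitting.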
row,IC50,Compound
1,9.4 µM,"C[C@H](C(=O)N(CCc1ccc(O)cc1)CCc1ccc(O)cc1)c1cccc(C(=O)c2ccccc2)c1 [(S)-2-(3-Benzoylphenyl)-N,N-bis(4-hydroxyphenethyl)propanamide]"
2,11.4 µM,C[C@H](C(=O)NCCc1ccc(O)cc1)c1cccc(C(=O)c2ccccc2)c1 [(S)-2-(3-Benzoylphenyl)-N-(4-hydroxyphenethyl)propanamide]
3,6.9 µM,CCCN(CCc1ccc(O)cc1)C(=O)[C@@H](C)c1cccc(C(=O)c2ccccc2)c1 [(S)-2-(3-Benzoylphenyl)-N-(4-hydroxyphenethyl)-N-propylpropanamide]
